Consider one compound from ChEMBL document CHEMBL4680221, “Discovery of pyrazole derivatives as cellular active inhibitors of histone lysine specific demethylase 5B (KDM5B/JARID1B)” (Eur J Med Chem, 2020).

Assay [1] addresses Lysine-specific demethylase 6B (Homo sapiens, UniProt O15054). The assay is described as follows: Inhibition of KDM6B (unknown origin).
For assay [2], the target named is T1, Lysine-specific demethylase 4C (Homo sapiens) (UniProt Q9H3R0).
T1 sequence (whole entry): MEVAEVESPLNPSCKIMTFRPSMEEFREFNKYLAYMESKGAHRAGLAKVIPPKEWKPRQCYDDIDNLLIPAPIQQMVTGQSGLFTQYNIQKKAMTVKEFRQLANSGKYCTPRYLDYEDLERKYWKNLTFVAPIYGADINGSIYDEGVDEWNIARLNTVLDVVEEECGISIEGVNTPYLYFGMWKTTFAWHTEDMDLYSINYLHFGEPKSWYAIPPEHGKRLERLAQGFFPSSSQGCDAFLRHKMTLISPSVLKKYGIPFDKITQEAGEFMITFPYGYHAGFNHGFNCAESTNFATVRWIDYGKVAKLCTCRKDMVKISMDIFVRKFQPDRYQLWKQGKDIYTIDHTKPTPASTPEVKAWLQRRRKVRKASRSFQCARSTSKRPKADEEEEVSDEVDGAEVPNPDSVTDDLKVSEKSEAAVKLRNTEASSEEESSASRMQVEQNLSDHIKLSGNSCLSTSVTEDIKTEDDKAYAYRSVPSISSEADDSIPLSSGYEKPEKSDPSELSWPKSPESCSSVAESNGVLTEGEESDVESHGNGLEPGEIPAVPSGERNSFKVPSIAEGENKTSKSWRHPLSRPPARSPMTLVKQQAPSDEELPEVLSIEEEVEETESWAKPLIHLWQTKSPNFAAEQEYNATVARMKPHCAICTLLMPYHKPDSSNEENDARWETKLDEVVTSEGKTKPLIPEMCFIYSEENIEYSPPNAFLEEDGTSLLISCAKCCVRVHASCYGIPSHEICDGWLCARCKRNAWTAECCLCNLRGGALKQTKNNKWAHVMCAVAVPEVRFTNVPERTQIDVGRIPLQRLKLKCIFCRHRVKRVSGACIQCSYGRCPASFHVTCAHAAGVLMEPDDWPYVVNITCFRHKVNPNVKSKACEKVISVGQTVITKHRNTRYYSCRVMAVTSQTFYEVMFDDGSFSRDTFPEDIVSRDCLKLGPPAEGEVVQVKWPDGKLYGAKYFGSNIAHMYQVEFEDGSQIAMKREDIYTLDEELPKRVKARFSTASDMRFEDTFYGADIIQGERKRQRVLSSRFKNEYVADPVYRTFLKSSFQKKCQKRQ
The experiment in a line: Inhibition of KDM4C (unknown origin) at 0.25 uM relative to control.

The target in assay [3] is T2, Lysine-specific demethylase 5B (Homo sapiens, UniProt Q9UGL1). The assay is described as follows: Inhibition of KDM5B in human MKN-45 cells assessed as increase in H3K4me3 accumulation at 0.5 to 20 uM measured after 5 days by Western blot analysis. It is filed as cell-based. Particulars: dose 0.5-20 µM, time 5.0 day. The essentials: (§1)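 MKN45 cells were treated for 5 days and lysed in RIPA buffer. About 30 µg protein was run on 10% SDS-PAGE and transferred to 0.2 µm nitrocellulose, then blocked with 5% milk in PBS for 2 h. Blots were probed for histone methylation marks with histone 3 as loading control and detected by ECL.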

Assay [4] addresses T2, Lysine-specific demethylase 5B. The assay is described as follows: Inhibition of recombinant human N-terminal FLAG-tagged KDM5B expressed in Sf9 insect cells using biotin-H3K4me as substrate by ALPHA. The essentials:
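ALPHA demethylase assay. Recombinant KDM5B (4 nM) was preincubated with compound, then biotin-H3K4me3 peptide (64 nM) was added. Buffer: 10 μM α-KG, 100 μM ascorbate, 50 μM (NH4)2Fe(SO4)2, 50 mM HEPES pH 7.5, 0.01% Tween 20, 0.1% BSA. Read-out used streptavidin donor and H3K4me1-2 antibody acceptor beads. Data were normalized to blank control and IC50 fitted.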

In assay [5] the target is T3, Lysine-specific demethylase 4C (Homo sapiens, UniProt Q9H3R0).
T3 sequence (Q9H3R0 whole entry): T1 sequence (whole entry)
The assay is described as follows: Inhibition of KDM4C (unknown origin).

The target in assay [6] is T2, Lysine-specific demethylase 5B. The experiment in a line: Inhibition of KDM5B in human MKN-45 cells assessed as increase in H3K4me1 accumulation at 0.5 to 20 uM measured after 5 days by Western blot analysis. It is filed as cell-based. Particulars: dose 0.5-20 µM, time 5.0 day. The essentials: as §1
For assay [7], the target named is Lysine-specific demethylase 5C (Homo sapiens, UniProt P41229). The experiment in a line: Inhibition of KDM5C (unknown origin) at 1 uM relative to control.

Activity calls are given as the source filed them. The rule behind the calls is not given here.

T2 sequence (Q9UGL1 whole entry): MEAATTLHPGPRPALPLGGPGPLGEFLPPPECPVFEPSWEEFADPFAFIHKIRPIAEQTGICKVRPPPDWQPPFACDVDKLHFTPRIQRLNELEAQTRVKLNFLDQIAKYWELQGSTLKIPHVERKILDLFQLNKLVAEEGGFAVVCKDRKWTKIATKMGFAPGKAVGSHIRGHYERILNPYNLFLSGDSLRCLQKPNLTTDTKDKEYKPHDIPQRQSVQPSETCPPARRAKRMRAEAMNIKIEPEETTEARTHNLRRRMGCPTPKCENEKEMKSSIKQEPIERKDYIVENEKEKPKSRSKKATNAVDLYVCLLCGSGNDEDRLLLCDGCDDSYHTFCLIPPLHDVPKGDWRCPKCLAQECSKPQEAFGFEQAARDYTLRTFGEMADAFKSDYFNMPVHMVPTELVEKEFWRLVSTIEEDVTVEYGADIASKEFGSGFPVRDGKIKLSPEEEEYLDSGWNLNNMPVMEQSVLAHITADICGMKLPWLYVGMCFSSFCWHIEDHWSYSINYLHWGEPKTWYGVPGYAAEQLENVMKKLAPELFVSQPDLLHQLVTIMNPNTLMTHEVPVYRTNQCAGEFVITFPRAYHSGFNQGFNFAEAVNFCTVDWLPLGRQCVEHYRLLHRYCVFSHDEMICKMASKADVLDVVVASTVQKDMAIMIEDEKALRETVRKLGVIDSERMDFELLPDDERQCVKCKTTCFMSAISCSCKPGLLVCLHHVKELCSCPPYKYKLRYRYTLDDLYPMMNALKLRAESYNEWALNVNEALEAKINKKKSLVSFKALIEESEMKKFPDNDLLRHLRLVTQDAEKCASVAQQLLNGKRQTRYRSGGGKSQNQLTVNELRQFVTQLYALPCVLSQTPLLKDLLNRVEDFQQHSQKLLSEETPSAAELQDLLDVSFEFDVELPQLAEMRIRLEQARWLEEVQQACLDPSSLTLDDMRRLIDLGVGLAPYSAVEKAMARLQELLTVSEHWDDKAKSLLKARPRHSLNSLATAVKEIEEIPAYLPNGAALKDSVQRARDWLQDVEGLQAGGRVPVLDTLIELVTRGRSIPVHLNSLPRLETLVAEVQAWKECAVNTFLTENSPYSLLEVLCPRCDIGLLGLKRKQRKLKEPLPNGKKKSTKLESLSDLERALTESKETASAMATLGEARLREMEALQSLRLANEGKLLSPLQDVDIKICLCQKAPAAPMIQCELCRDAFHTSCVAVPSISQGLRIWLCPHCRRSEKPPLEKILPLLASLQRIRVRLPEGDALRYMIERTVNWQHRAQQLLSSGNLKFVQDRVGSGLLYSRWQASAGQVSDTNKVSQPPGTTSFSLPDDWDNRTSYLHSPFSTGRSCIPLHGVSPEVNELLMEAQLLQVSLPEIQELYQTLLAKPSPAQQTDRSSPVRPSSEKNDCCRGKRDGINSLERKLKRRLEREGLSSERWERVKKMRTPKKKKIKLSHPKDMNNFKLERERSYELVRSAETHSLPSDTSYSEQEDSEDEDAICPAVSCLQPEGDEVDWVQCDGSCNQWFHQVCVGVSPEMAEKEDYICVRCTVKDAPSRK
Lysine-specific demethylase 6B, sequence (O15054 whole entry): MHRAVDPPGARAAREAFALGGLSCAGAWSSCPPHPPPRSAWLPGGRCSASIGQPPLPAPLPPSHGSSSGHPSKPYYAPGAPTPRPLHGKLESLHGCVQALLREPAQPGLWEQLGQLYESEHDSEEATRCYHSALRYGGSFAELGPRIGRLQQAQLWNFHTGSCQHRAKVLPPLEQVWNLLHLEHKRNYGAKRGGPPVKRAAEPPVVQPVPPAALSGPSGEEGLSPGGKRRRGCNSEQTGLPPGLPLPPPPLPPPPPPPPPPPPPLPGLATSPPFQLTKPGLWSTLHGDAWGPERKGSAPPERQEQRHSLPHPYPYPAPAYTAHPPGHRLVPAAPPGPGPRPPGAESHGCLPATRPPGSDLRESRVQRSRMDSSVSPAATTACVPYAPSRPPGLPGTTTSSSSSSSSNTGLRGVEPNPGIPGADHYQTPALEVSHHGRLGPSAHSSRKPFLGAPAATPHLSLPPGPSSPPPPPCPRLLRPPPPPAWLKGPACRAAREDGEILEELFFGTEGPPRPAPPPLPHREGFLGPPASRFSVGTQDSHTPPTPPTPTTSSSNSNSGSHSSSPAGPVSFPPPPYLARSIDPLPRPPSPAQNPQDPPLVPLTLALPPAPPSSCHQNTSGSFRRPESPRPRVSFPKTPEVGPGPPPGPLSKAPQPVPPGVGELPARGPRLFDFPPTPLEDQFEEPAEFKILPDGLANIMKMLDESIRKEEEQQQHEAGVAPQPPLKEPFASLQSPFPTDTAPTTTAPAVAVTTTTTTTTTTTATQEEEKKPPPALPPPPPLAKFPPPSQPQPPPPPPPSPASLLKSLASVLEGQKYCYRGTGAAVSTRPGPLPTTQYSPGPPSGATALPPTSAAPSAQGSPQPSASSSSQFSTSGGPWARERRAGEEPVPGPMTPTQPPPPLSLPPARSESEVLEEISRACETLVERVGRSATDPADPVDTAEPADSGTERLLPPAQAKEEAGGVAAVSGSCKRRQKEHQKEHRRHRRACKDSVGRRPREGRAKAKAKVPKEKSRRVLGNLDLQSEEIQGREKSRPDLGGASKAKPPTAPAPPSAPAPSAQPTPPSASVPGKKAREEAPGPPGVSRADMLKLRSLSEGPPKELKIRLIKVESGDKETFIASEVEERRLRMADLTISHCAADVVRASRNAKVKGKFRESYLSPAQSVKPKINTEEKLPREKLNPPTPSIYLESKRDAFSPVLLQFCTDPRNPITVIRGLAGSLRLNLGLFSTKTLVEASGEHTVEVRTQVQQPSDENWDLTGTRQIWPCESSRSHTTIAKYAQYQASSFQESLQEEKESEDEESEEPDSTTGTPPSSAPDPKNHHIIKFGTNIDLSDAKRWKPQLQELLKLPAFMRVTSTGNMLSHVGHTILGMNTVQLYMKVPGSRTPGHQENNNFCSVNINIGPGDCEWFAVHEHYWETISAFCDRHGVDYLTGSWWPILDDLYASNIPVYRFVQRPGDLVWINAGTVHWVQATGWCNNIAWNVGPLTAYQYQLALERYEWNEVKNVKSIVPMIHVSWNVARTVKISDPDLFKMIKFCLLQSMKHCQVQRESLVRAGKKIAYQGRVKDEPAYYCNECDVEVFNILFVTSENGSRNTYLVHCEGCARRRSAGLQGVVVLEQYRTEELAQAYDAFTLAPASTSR
Lysine-specific demethylase 5C, sequence (P41229 whole entry): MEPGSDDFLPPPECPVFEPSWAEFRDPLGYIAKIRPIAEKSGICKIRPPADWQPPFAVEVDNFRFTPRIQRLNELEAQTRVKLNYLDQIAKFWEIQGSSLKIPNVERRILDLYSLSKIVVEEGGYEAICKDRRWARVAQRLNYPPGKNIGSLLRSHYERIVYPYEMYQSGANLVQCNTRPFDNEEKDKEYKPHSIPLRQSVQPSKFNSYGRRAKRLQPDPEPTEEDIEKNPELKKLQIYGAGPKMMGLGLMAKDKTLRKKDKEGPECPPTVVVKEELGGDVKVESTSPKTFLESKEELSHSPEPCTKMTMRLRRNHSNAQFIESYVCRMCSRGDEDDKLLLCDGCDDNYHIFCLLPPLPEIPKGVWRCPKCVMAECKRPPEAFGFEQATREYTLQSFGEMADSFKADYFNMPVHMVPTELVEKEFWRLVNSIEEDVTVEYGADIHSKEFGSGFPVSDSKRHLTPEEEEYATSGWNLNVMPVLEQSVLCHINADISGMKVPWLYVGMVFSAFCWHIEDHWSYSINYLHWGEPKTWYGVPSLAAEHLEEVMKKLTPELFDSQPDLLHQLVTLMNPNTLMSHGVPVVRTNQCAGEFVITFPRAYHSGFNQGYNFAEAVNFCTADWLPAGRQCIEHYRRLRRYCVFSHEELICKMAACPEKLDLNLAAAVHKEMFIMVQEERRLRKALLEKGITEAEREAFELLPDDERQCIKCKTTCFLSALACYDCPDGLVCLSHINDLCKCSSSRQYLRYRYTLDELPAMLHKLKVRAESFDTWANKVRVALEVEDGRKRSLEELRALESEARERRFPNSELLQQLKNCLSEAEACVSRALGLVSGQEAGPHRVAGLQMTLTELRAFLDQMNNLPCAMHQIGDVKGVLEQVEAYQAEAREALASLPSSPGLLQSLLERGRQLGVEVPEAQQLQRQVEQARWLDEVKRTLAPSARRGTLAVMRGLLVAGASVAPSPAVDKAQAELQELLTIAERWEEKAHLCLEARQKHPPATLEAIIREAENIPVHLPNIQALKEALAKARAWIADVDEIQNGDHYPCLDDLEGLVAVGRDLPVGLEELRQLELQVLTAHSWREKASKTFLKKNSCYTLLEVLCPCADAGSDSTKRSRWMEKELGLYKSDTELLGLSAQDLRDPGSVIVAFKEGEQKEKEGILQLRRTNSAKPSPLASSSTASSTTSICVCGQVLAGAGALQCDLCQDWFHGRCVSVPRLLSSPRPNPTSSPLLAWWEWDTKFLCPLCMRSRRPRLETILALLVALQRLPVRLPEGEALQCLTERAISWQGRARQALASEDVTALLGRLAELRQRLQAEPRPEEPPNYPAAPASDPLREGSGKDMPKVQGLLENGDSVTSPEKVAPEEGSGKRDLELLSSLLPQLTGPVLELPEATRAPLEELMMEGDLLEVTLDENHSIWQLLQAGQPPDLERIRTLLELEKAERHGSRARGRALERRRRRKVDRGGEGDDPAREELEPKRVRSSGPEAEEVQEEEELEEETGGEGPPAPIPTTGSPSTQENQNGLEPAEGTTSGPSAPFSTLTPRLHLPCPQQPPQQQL

`COc1ccc(-n2cc(C(=O)NCC(C)(C)N3CCOCC3)c(-c3ccccc3)n2)cc1`: the IC50 in assay [1] was above 1000 nM; in assay [4], 24.4 nM; in assay [5], 1110 nM. For the same compound, the inhibition amounted to 39.4% in assay [2] and 80.2% in assay [7]. In addition, the inhibition result in assay [3] is “Active”. Moreover, the inhibition entry in assay [6] is “inactive”.
